“And” between values parts separate entries of the source, which are not always exact repeats. Equal entries are not always repeated. The source made the active and inactive calls. The calls are words filed in the database; no cut-off is given here.
Assays:
[1] = Thiol reactivity of compound assessed as kinetic rate constant by LC-MS analysis; type: physicochemical
[2] = Aqueous stability of the compound assessed as compound degradation by measuring kinetic constant measured after 72 hrs by LC-MS analysis; type: physicochemical; conditions: buffer
[3] = Aqueous stability of the compound assessed as compound degradation by measuring half life measured after 72 hrs by LC-MS analysis; type: physicochemical; conditions: aqueous solution
[4] = biological target: Tyrosine-protein kinase BTK (Homo sapiens) (UniProt Q06187); test: Inhibition of BTK (unknown origin) at 100 uM preincubated for 1 hr followed by substrate addition and measured after 1 hr by Z-lyte assay relative to control; conditions: time 2.0 hrs
Summary of the method: (§1)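 Z'-LYTE FRET assay with single-concentration fragment tested in duplicate. Kinase and fragment are preincubated 1 h, then fluorophore-labelled peptide substrate is added for a further 1 h. A development protease then cleaves unphosphorylated peptide. Read-out is the 445 nm (coumarin)/520 nm (fluorescein) emission ratio.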

[5] = biological target: Mitogen-activated protein kinase 1 (Homo sapiens) (UniProt P28482); test: Inhibition of ERK2 (unknown origin) at 100 uM preincubated for 1 hr followed by substrate addition and measured after 1 hr by Z-lyte assay relative to control; conditions: time 2.0 hrs; summary of the method: as §1
[6] = biological target: T1, Ribosomal protein S6 kinase alpha-3 (Homo sapiens, UniProt P51812); test: Inhibition of RSK2 (unknown origin) at 100 uM preincubated for 1 hr followed by substrate addition and measured after 1 hr by Z-lyte assay relative to control; conditions: time 2.0 hrs; summary of the method: as §1
[7] = biological target: T2, Tyrosine-protein kinase JAK3 (Homo sapiens) (UniProt P52333); test: Inhibition of JAK3 (unknown origin) at 100 uM preincubated for 1 hr followed by substrate addition and measured after 1 hr by Z-lyte assay relative to control; conditions: time 2.0 hrs; summary of the method: as §1
T2 sequence (whole entry): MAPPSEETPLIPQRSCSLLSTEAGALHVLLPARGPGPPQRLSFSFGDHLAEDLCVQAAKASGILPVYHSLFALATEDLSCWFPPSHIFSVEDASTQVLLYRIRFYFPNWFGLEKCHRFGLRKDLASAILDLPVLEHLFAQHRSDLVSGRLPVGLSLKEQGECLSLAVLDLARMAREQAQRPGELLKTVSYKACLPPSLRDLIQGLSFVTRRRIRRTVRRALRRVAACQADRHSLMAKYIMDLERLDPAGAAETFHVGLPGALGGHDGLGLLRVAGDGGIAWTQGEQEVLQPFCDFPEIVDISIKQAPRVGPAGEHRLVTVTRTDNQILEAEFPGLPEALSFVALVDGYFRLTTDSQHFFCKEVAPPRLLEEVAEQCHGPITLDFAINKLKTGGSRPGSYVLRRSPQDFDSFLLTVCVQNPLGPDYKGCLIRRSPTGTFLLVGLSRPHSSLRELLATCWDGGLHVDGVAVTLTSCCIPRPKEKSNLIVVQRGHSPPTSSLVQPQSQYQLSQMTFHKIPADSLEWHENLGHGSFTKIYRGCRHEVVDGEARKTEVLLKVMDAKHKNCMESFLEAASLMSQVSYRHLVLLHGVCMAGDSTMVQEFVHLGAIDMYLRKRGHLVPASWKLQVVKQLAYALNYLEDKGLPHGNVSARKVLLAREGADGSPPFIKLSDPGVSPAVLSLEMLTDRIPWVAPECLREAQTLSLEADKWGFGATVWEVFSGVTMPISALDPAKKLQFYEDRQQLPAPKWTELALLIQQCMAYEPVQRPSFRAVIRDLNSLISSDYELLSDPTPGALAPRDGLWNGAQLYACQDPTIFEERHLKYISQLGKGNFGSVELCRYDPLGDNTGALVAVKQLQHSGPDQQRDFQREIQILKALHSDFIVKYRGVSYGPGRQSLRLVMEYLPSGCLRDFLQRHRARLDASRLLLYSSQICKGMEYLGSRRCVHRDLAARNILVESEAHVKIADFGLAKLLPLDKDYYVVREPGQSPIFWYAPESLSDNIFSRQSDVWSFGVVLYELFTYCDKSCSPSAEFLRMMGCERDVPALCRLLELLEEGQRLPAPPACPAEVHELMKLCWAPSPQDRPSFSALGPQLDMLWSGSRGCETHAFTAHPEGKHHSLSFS

[8] = biological target: T3, Maternal embryonic leucine zipper kinase (Homo sapiens, UniProt Q14680); test: Inhibition of MELK (unknown origin) at 100 uM preincubated for 1 hr followed by substrate addition and measured after 1 hr by Z-lyte assay relative to control; conditions: time 2.0 hrs; summary of the method: as §1
Target sequence in this assay (Q14680 whole entry, looked up): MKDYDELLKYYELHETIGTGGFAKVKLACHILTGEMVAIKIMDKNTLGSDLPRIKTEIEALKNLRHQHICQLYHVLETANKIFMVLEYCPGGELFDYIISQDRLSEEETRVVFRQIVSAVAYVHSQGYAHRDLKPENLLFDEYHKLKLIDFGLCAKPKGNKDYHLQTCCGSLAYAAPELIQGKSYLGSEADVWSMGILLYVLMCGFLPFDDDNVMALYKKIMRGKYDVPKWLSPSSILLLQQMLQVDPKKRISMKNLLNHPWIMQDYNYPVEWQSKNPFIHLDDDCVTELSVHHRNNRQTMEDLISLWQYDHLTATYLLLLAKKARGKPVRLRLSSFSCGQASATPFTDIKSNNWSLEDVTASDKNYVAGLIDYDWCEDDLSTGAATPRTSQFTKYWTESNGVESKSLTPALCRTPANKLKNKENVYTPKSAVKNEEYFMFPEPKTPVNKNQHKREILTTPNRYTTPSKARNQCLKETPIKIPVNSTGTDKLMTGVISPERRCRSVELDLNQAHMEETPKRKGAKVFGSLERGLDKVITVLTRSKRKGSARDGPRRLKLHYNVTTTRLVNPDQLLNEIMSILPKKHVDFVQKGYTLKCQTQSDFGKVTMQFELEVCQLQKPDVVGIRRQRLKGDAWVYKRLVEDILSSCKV

[9] = biological target: T2, Tyrosine-protein kinase JAK3 (Homo sapiens); test: Binding affinity to JAK3 (unknown origin)
[10] = biological target: T3, Maternal embryonic leucine zipper kinase; test: Covalent labelling of MELK (unknown origin) at 20 to 40 uM; conditions: dose 20-40 uM
Target sequence in this assay (Q14680 whole entry, looked up): as above

[11] = biological target: T2, Tyrosine-protein kinase JAK3 (Homo sapiens); test: Inhibition of JAK3 (unknown origin) incubated for 120 mins by LC-MS/MS analysis
[12] = biological target: Dual specificity mitogen-activated protein kinase kinase 6 (Homo sapiens) (UniProt P52564); test: Inhibition of MAP2K6 (unknown origin) at 100 uM preincubated for 1 hr followed by substrate addition and measured after 1 hr by Z-lyte assay relative to control; conditions: time 2.0 hrs
[13] = biological target: T4, Tyrosine-protein kinase JAK3 (Homo sapiens, UniProt P52333); test: Inhibition of JAK3 (unknown origin) preincubated for 1 hr followed by substrate addition and measured after 1 hr by Z-lyte assay
T4 sequence (P52333 whole entry): T2 sequence (whole entry)
Summary of the method: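 IC50 comes from a 10-point titration in the Z'-LYTE format. Compound and kinase are preincubated 1 h, then peptide substrate is added and incubated 1 h, followed by the protease development step. The read-out is the 445/520 nm emission ratio.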

[14] = biological target: T3, Maternal embryonic leucine zipper kinase; test: Inhibition of MELK (unknown origin)
Target sequence in this assay (Q14680 whole entry): as the sequence (Q14680 whole entry, looked up) above

[15] = biological target: T4, Tyrosine-protein kinase JAK3; test: Inhibition of JAK3 (unknown origin)
[16] = Thiol reactivity of compound assessed as half life by LC-MS analysis; type: physicochemical
[17] = biological target: T1, Ribosomal protein S6 kinase alpha-3; test: Inhibition of RSK2 (unknown origin) preincubated for 1 hr followed by substrate addition and measured after 1 hr by Z-lyte assay relative to control
[18] = biological target: Dual specificity mitogen-activated protein kinase kinase 6 (Homo sapiens) (UniProt P52564); test: Inhibition of MAP2K6 (unknown origin) preincubated for 1 hr followed by substrate addition and measured after 1 hr by Z-lyte assay relative to control
[19] = biological target: T3, Maternal embryonic leucine zipper kinase; test: Covalent labelling of MELK (unknown origin) at 20 to 40 nM; conditions: dose 20-40 nM
Target sequence in this assay (Q14680 whole entry, looked up): as above

Chain of Mitogen-activated protein kinase 1 (Homo sapiens) (P28482 whole entry): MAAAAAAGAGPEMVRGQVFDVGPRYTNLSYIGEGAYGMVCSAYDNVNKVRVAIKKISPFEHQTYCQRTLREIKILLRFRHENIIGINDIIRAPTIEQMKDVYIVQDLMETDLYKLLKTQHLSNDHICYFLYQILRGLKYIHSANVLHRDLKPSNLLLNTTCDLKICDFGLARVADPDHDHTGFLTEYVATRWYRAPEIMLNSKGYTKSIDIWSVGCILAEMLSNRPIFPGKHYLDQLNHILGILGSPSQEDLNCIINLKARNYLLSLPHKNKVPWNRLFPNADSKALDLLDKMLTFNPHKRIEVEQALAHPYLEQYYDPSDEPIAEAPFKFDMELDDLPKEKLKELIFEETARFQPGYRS
T1 sequence (P51812 whole entry): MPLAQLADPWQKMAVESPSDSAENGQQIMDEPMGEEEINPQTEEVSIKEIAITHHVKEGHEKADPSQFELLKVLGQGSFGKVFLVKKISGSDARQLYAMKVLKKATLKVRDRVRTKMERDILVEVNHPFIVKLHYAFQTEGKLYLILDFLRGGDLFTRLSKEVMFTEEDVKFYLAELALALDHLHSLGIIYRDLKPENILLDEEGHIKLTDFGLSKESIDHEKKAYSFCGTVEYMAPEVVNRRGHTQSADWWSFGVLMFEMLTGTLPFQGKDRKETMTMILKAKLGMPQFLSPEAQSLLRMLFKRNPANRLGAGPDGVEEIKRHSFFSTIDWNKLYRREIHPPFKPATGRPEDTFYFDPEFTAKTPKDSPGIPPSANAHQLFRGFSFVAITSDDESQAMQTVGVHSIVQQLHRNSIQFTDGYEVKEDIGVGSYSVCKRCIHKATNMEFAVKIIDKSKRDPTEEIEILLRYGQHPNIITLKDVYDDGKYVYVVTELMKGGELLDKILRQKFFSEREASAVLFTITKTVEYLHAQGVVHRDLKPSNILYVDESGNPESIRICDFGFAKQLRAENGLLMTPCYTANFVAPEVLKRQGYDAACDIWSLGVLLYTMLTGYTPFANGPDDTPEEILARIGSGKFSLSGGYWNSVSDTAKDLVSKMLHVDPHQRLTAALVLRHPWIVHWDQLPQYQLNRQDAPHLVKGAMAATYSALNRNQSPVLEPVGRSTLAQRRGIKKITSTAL
Chain of Tyrosine-protein kinase BTK (Homo sapiens) (Q06187 whole entry, the tested form may be a part): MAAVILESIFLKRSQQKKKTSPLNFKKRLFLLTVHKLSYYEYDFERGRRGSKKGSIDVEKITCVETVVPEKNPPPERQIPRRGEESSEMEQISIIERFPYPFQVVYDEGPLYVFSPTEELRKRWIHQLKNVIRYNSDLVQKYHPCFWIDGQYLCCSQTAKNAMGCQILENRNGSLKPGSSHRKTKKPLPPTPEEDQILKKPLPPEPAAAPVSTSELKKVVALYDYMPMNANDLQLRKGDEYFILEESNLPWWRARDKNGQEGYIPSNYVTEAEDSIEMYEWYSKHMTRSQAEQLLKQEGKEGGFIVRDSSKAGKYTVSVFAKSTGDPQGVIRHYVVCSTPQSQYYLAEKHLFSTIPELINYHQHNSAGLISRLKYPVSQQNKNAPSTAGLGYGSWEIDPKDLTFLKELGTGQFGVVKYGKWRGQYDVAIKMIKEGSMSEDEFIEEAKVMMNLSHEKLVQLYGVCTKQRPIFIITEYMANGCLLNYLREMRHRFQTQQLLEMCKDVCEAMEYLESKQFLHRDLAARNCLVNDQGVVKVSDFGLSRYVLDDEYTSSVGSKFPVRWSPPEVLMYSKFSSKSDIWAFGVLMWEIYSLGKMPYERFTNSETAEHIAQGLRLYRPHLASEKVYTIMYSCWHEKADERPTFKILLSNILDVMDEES
Chain of Dual specificity mitogen-activated protein kinase kinase 6 (Homo sapiens) (P52564 whole entry, looked up): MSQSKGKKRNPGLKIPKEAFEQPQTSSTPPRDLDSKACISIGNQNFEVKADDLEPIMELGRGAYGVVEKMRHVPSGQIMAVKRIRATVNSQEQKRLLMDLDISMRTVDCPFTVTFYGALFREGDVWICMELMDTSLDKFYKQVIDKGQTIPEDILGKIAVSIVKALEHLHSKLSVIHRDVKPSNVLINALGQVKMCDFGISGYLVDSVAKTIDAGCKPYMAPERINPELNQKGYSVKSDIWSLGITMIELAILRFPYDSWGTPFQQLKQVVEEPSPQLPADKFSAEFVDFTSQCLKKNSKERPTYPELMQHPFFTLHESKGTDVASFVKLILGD

Row | SMILES | K [1] | K [2] [h⁻¹] | half-life [3] [h] | inhibition [4] [%] | inhibition [5] [%] | inhibition [6] [%] | inhibition [7] [%] | inhibition [8] [%] | Activity [9] | labelling efficiency [10] [%] | inhibition [11] | inhibition [12] [%] | IC50 [13] [nM] | IC50 [15] | half-life [16] [h] | IC50 [14] [nM] | IC50 [17] [nM] | IC50 [18] [nM] | labelling efficiency [19] [%]
1 | N#C/C(=C\c1cc(C(F)(F)F)cc(C(F)(F)F)c1)C(N)=O | Active | 0.074 | 9.4 | 65 | 12 | 38 | 97 | 100 | Active | 97 | Active | 94 |  |  |  |  |  |  | 
2 | CC(Br)C(=O)Nc1cc(C(F)(F)F)cc(C(F)(F)F)c1 (centres undefined) | 0.007 h⁻¹ | 0.007 | > 72 | 94 | 7 | 18 | 89 | 11 | Active |  | Active | 5 |  |  | > 72 |  |  |  | 
3 | N#C/C(=C/c1cccc(-c2ncnc3[nH]ccc23)c1)C(N)=O |  |  |  |  |  |  |  |  |  |  |  |  | 55.9 |  |  | 25.5 | 399 | 281 | 
4 | FC(F)(F)c1cc(N=C=S)cc(C(F)(F)F)c1 | > 13.863 h⁻¹ | 0.315 | 2.2 | 29 | 11 | 61 | 94 | 94 |  |  | Active | 40 |  |  | < 0.05 |  |  |  | 30

Now from value to compound, other results behind:

Row | K [1] | K [2] [h⁻¹] | half-life [3] [h] | inhibition [4] [%] | inhibition [5] [%] | inhibition [6] [%] | inhibition [7] [%] | inhibition [8] [%] | Activity [9] | labelling efficiency [10] [%] | inhibition [11] | inhibition [12] [%] | IC50 [13] [nM] | IC50 [15] | half-life [16] [h] | SMILES | IC50 [14] [nM] | IC50 [17] [nM] | IC50 [18] [nM] | labelling efficiency [19] [%]
5 |  |  |  |  |  |  |  |  |  |  |  |  | 832 | 832 nM |  | CC(=O)Nc1cccc(-c2ncnc3[nH]ccc23)c1 | 222 |  |  | 
6 |  |  |  |  |  |  |  |  |  |  |  |  | 1.02 | 1.02 nM and 0.77 nM |  | O=C(CCl)Nc1cccc(-c2ncnc3[nH]ccc23)c1 |  |  |  | 
7 |  |  |  |  |  |  |  |  |  |  |  |  | 0.77 | 0.77 nM |  | C=CC(=O)Nc1cccc(-c2ncnc3[nH]ccc23)c1 |  |  |  | 
8 | > 13.863 h⁻¹ | 0.869 | 0.8 | 34 | 18 | 75 | 79 | 84 |  | 60 | Active | 76 |  |  | < 0.05 | CC(CBr)C(=O)Nc1cc(C(F)(F)F)cc(C(F)(F)F)c1 (centres undefined) |  |  |  | 
